pIC50: −log10 of the molar value.
Tests used:
[1] = target: T1, Acyl-protein thioesterase 1 (Rattus norvegicus, UniProt P70470); assay: ChEBML_100186
From the text: in vitro inhibitory activity against Lysosomal phospholipase A1 consisting of negatively charged liposomes and lysosomal extracts. p<0.05

[2] = target: T1, Acyl-protein thioesterase 1; assay: in vitro inhibitory activity against Lysosomal phospholipase A1 consisting of negatively charged liposomes and lysosomal extracts.
How it was run: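 Lysosomal phospholipase activity measured on labeled phosphatidylcholine incorporated into negatively charged liposomes, read as release of labeled lysophosphatidylcholine.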

T1 sequence (P70470 whole entry): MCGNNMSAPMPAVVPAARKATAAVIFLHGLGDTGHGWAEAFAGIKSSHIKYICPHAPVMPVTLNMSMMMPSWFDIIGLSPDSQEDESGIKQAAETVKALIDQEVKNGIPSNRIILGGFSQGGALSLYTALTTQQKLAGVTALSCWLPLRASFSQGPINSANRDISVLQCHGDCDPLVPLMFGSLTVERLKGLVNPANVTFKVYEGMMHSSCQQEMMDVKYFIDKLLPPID

pIC50 [1] | pIC50 [2] | Compound
4.10 |  | NCC1OC(OC2C(N)CC(N)(CO)C(OC3OC(CO)C(O)C(N)C3O)C2O)C(N)C(O)C1O (centres undefined)
 | 3.98 | NCC1OC(OC2C(N)CC(N)(CO)C(OC3OC(CCl)C(O)C(N)C3O)C2O)C(N)C(O)C1O (centres undefined)
 | 3.92 | CC(=O)NCC1OC(OC2C(O)C(OC3OC(CN)C(O)C(O)C3N)C(N)CC2(N)CO)C(O)C(N)C1O (centres undefined)
4.02 |  | [N-]=[N+]=NCC1OC(OC2C(O)C(OC3OC(CN)C(O)C(O)C3N)C(N)CC2(N)CO)C(O)C(N)C1O (centres undefined)
